Data: ChEMBL document CHEMBL3272347, “Adamantanamine derivatives. Antimicrobial activities of certain Mannich bases” (1976)
Converted amounts (≈) assume the structure as drawn.

Key:
Assay type in all cases: functional
Escherichia coli [1] = experiment: Antimicrobial activity against Escherichia coli ATCC 11303 assessed as zone of inhibition after 24 hrs at 1 mg/0.1 ml by agar diffusion method
In short: (§1)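 Bacteria were tested on seeded agar plates with 12.7-mm disks, each loaded with 0.1 ml of compound in Me2SO (stock used directly or Me2SO-diluted). Disks were held 30 min on a wire screen before placement, four per plate. Incubation was 37°, 24 hr. Inhibition zones were measured by caliper to the nearest 0.1 mm. Replicates were 2–4 per dilution over at least two separate days, averaged.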

Escherichia coli [2] = experiment: Antimicrobial activity against Escherichia coli ATCC 8739 assessed as zone of inhibition after 24 hrs at 2 mg/0.1 ml by agar diffusion method; in short: as §1
Candida albicans [3] = experiment: Antimicrobial activity against Candida albicans CDC MI-023 assessed as zone of inhibition after 24 hrs at 2 mg/0.1 ml by agar diffusion method
In short: (§2)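 Disk agar diffusion on SDA. Compound in Me2SO stock, used neat or diluted in Me2SO, was loaded at 0.1 ml per 12.7-mm disk. Disks stood 30 min on mesh, then went four per seeded plate. Plates ran at 37° for 48 hr (A. niger) or 24 hr (C. albicans). Zones were read by caliper to 0.1 mm. There were 2–4 replicate disks per dilution and ≥2 experiments on separate days with same-day stocks; results were averaged.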

Staphylococcus aureus [4] = experiment: Antimicrobial activity against Staphylococcus aureus ATCC 10014 assessed as zone of inhibition after 24 hrs at 0.1 mg/0.1 ml by agar diffusion method; in short: as §1
[5] = system: Mycolicibacterium smegmatis; experiment: Antimicrobial activity against Mycobacterium smegmatis OU 10049 assessed as zone of inhibition after 48 hrs at 0.5 mg/0.1 ml by agar diffusion method
In short: (§3)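 Mycobacterium disk diffusion on MDTM agar. Each disk (12.7 mm) got 0.1 ml of Me2SO solution, was air-stood 30 min, then was placed four per seeded plate. Plates were incubated at 37° for 48 hr. Zone diameter was measured by caliper to 0.1 mm. Results averaged 2–4 replicate disks and ≥2 independent-day experiments.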

Pseudomonas aeruginosa [6] = experiment: Antimicrobial activity against Pseudomonas aeruginosa OU 10048 assessed as zone of inhibition after 24 hrs at 4 mg/0.1 ml by agar diffusion method; in short: as §1
Aspergillus niger [7] = experiment: Antimicrobial activity against Aspergillus niger OU S-23 assessed as zone of inhibition after 48 hrs at 2 mg/0.1 ml by agar diffusion method; in short: as §2
Mycolicibacterium phlei [8] = experiment: Antimicrobial activity against Mycobacterium phlei ATCC 356 assessed as zone of inhibition after 48 hrs at 0.5 mg/0.1 ml by agar diffusion method; in short: as §3
Staphylococcus aureus [9] = experiment: Antimicrobial activity against Staphylococcus aureus ATCC 10001 assessed as zone of inhibition after 24 hrs at 0.1 mg/0.1 ml by agar diffusion method; in short: as §1
Escherichia coli [10] = experiment: Antimicrobial activity against Escherichia coli ATCC 10586 assessed as zone of inhibition after 24 hrs at 2 mg/0.1 ml by agar diffusion method; in short: as §1
Candida albicans [11] = experiment: Antimicrobial activity against Candida albicans CDC MI-023 assessed as zone of inhibition after 24 hrs at 0.5 mg/0.1 ml by agar diffusion method; in short: as §2
Escherichia coli [12] = experiment: Antimicrobial activity against Escherichia coli ATCC 8739 assessed as zone of inhibition after 24 hrs at 1 mg/0.1 ml by agar diffusion method; in short: as §1
Staphylococcus aureus [13] = experiment: Antimicrobial activity against Staphylococcus aureus by tube dilution method
In short: (§4)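 MIC was found by tube dilution, with Me2SO as carrier solvent diluted in the tubes. For M. smegmatis, separate determinations were made in MDTM broth and in MDTM agar.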

[14] = system: Mycolicibacterium smegmatis; experiment: Antimicrobial activity against Mycobacterium smegmatis by tube dilution method; in short: as §4
Escherichia coli [15] = experiment: Antimicrobial activity against Escherichia coli ATCC 10586 assessed as zone of inhibition after 24 hrs at 1 mg/0.1 ml by agar diffusion method; in short: as §1
Staphylococcus aureus [16] = experiment: Antimicrobial activity against Staphylococcus aureus ATCC 10001 assessed as zone of inhibition after 24 hrs at 1 mg/0.1 ml by agar diffusion method; in short: as §1
Aspergillus niger [17] = experiment: Antimicrobial activity against Aspergillus niger OU S-23 assessed as zone of inhibition after 48 hrs at 4 mg/0.1 ml by agar diffusion method; in short: as §2
Escherichia coli [18] = experiment: Antimicrobial activity against Escherichia coli ATCC 11303 assessed as zone of inhibition after 24 hrs at 0.5 mg/0.1 ml by agar diffusion method; in short: as §1
Escherichia coli [19] = experiment: Antimicrobial activity against Escherichia coli by tube dilution method; in short: as §4
Staphylococcus aureus [20] = experiment: Antimicrobial activity against Staphylococcus aureus ATCC 10014 assessed as zone of inhibition after 24 hrs at 1 mg/0.1 ml by agar diffusion method; in short: as §1
Candida albicans [21] = experiment: Antimicrobial activity against Candida albicans CDC MI-023 assessed as zone of inhibition after 24 hrs at 4 mg/0.1 ml by agar diffusion method; in short: as §2
Escherichia coli [22] = experiment: Antimicrobial activity against Escherichia coli ATCC 11303 assessed as zone of inhibition after 24 hrs at 2 mg/0.1 ml by agar diffusion method; in short: as §1
Staphylococcus aureus [23] = experiment: Antimicrobial activity against Staphylococcus aureus ATCC 10014 assessed as zone of inhibition after 24 hrs at 0.5 mg/0.1 ml by agar diffusion method; in short: as §1
[24] = system: Mycolicibacterium smegmatis; experiment: Antimicrobial activity against Mycobacterium smegmatis OU 10049 assessed as zone of inhibition after 48 hrs at 1 mg/0.1 ml by agar diffusion method; in short: as §3
Staphylococcus aureus [25] = experiment: Antimicrobial activity against Staphylococcus aureus ATCC 10001 assessed as zone of inhibition after 24 hrs at 0.5 mg/0.1 ml by agar diffusion method; in short: as §1
Candida albicans [26] = experiment: Antimicrobial activity against Candida albicans CDC MI-023 assessed as zone of inhibition after 24 hrs at 0.1 mg/0.1 ml by agar diffusion method; in short: as §2
Mycolicibacterium phlei [27] = experiment: Antimicrobial activity against Mycobacterium phlei ATCC 356 assessed as zone of inhibition after 48 hrs at 0.25 mg/0.1 ml by agar diffusion method; in short: as §3
[28] = system: Mycolicibacterium smegmatis; experiment: Antimicrobial activity against Mycobacterium smegmatis OU 10049 assessed as zone of inhibition after 48 hrs at 0.25 mg/0.1 ml by agar diffusion method; in short: as §3
Escherichia coli [29] = experiment: Antimicrobial activity against Escherichia coli ATCC 10586 assessed as zone of inhibition after 24 hrs at 0.25 mg/0.1 ml by agar diffusion method; in short: as §1
Escherichia coli [30] = experiment: Antimicrobial activity against Escherichia coli ATCC 11303 assessed as zone of inhibition after 24 hrs at 0.1 mg/0.1 ml by agar diffusion method; in short: as §1
Staphylococcus aureus [31] = experiment: Antimicrobial activity against Staphylococcus aureus ATCC 10014 assessed as zone of inhibition after 24 hrs at 0.05 mg/0.1 ml by agar diffusion method; in short: as §1
Escherichia coli [32] = experiment: Antimicrobial activity against Escherichia coli ATCC 8739 assessed as zone of inhibition after 24 hrs at 0.5 mg/0.1 ml by agar diffusion method; in short: as §1
Staphylococcus aureus [33] = experiment: Antimicrobial activity against Staphylococcus aureus ATCC 10001 assessed as zone of inhibition after 24 hrs at 0.05 mg/0.1 ml by agar diffusion method; in short: as §1
[34] = system: Mycolicibacterium smegmatis; experiment: Antimicrobial activity against Mycobacterium smegmatis OU 10049 assessed as zone of inhibition after 48 hrs at 0.1 mg/0.1 ml by agar diffusion method; in short: as §3
Escherichia coli [35] = experiment: Antimicrobial activity against Escherichia coli ATCC 8739 assessed as zone of inhibition after 24 hrs at 4 mg/0.1 ml by agar diffusion method; in short: as §1
Staphylococcus aureus [36] = experiment: Antimicrobial activity against Staphylococcus aureus ATCC 10014 assessed as zone of inhibition after 24 hrs at 0.25 mg/0.1 ml by agar diffusion method; in short: as §1
Staphylococcus aureus [37] = experiment: Antimicrobial activity against Staphylococcus aureus ATCC 10001 assessed as zone of inhibition after 24 hrs at 0.25 mg/0.1 ml by agar diffusion method; in short: as §1
Mycolicibacterium phlei [38] = experiment: Antimicrobial activity against Mycobacterium phlei ATCC 356 assessed as zone of inhibition after 48 hrs at 0.1 mg/0.1 ml by agar diffusion method; in short: as §3
Aspergillus niger [39] = experiment: Antimicrobial activity against Aspergillus niger OU S-23 assessed as zone of inhibition after 48 hrs at 0.25 mg/0.1 ml by agar diffusion method; in short: as §2
Pseudomonas aeruginosa [40] = experiment: Antimicrobial activity against Pseudomonas aeruginosa OU 10048 assessed as zone of inhibition after 24 hrs at 0.5 mg/0.1 ml by agar diffusion method; in short: as §1
Escherichia coli [41] = experiment: Antimicrobial activity against Escherichia coli ATCC 10586 assessed as zone of inhibition after 24 hrs at 0.5 mg/0.1 ml by agar diffusion method; in short: as §1

| SMILES | inhibition zone (IZ) (Escherichia coli [2]) | inhibition zone (IZ) (Staphylococcus aureus [4]) | inhibition zone (IZ) [5] | inhibition zone (IZ) (Pseudomonas aeruginosa [6]) | inhibition zone (IZ) (Aspergillus niger [7]) | inhibition zone (IZ) (Mycolicibacterium phlei [8]) | inhibition zone (IZ) (Staphylococcus aureus [9]) | inhibition zone (IZ) (Escherichia coli [10]) | inhibition zone (IZ) (Candida albicans [11]) | MIC (Staphylococcus aureus [13]) | MIC [14] | inhibition zone (IZ) (Escherichia coli [15]) | inhibition zone (IZ) (Aspergillus niger [17]) | inhibition zone (IZ) (Escherichia coli [18]) | MIC (Escherichia coli [19]) | inhibition zone (IZ) (Mycolicibacterium phlei [27]) | inhibition zone (IZ) [28] | other results |
| --- | --- | --- | --- | --- | --- | --- | --- | --- | --- | --- | --- | --- | --- | --- | --- | --- | --- | --- |
| Cl.O=C(CCNC12CC3CC(CC(C3)C1)C2)c1cccc([N+](=O)[O-])c1 | 16.3 mm | 15.7 mm | 16.6 mm | 15 mm | 15 mm | 19.1 mm | 15.4 mm | 16.8 mm | – | – | – | – | – | – | – | – | – | inhibition zone (IZ) (Escherichia coli [1]): 15.5 mm; inhibition zone (IZ) (Candida albicans [3]): 16.2 mm |
| Cl.O=C(CCNC12CC3CC(CC(C3)C1)C2)c1ccc(F)cc1 | – | – | 15.3 mm | 15 mm | – | 17.7 mm | – | – | 16.6 mm | 500 µg/mL | 250 µg/mL | 16.5 mm | 15 mm | 17.6 mm | 1000 µg/mL | – | – | inhibition zone (IZ) (Escherichia coli [12]): 16.7 mm; inhibition zone (IZ) (Staphylococcus aureus [16]): 19.1 mm; inhibition zone (IZ) (Staphylococcus aureus [20]): 16.6 mm |
| Cl.O=C(CCNC12CC3CC(CC(C3)C1)C2)c1ccc(O)cc1 | 16 mm | – | – | 15 mm | – | 16.3 mm | – | 16 mm | – | – | – | – | 15 mm | – | – | – | – | inhibition zone (IZ) (Candida albicans [21]): 15.4 mm; inhibition zone (IZ) (Escherichia coli [22]): 17.2 mm; inhibition zone (IZ) (Staphylococcus aureus [23]): 15.3 mm; inhibition zone (IZ) [24]: 19 mm; inhibition zone (IZ) (Staphylococcus aureus [25]): 15.6 mm |
| Cl.O=C(CCNC12CC3CC(CC(C3)C1)C2)c1cccc(Br)c1 | – | 17.5 mm | – | 15 mm | – | – | 18.7 mm | – | – | 125 µg/mL | 125 µg/mL | 17.4 mm | 16.8 mm | 17.5 mm | 500 µg/mL | 20 mm | 17.6 mm | inhibition zone (IZ) (Escherichia coli [12]): 18.2 mm; inhibition zone (IZ) (Candida albicans [26]): 15.3 mm |
| Cl.O=C(CCNC12CC3CC(CC(C3)C1)C2)c1ccc([N+](=O)[O-])cc1 | 16.5 mm | 15.8 mm | – | <14 mm | 15.2 mm | – | 16 mm | – | 16.4 mm | 125 µg/mL | 500 µg/mL | 15.3 mm | – | – | 500 µg/mL | 19.4 mm | 17.4 mm | inhibition zone (IZ) (Escherichia coli [1]): 16.5 mm |
| Cl.O=C(CCNC12CC3CC(CC(C3)C1)C2)c1ccc(Br)cc1 | – | – | – | <15 mm | 19 mm | – | – | – | – | 125 µg/mL | 125 µg/mL | – | – | – | 500 µg/mL | 19.2 mm | 17 mm | inhibition zone (IZ) (Escherichia coli [29]): 15.3 mm; inhibition zone (IZ) (Escherichia coli [30]): 15.6 mm; inhibition zone (IZ) (Staphylococcus aureus [31]): 17 mm; inhibition zone (IZ) (Candida albicans [26]): 15.1 mm; inhibition zone (IZ) (Escherichia coli [32]): 17.8 mm; inhibition zone (IZ) (Staphylococcus aureus [33]): 16.6 mm |
| Oc1ccc(-c2ccccc2)cc1CNC12CC3CC(CC(C3)C1)C2 | – | – | – | 15 mm | – | – | – | 15 mm | – | – | 62.5 µg/mL (≈ 187 µM) | – | <15 mm | – | – | – | – | inhibition zone (IZ) (Candida albicans [3]): 15.8 mm; inhibition zone (IZ) [34]: 18.7 mm; inhibition zone (IZ) (Escherichia coli [35]): 15.6 mm; inhibition zone (IZ) (Escherichia coli [22]): 15.1 mm; inhibition zone (IZ) (Staphylococcus aureus [36]): 16.8 mm; inhibition zone (IZ) (Staphylococcus aureus [37]): 17.3 mm; inhibition zone (IZ) (Mycolicibacterium phlei [38]): 18.9 mm |
| Oc1ccc(/N=N/c2ccccc2)cc1CNC12CC3CC(CC(C3)C1)C2 | – | – | 15.5 mm | – | – | <15 mm | – | – | <15 mm | – | – | – | – | <15 mm | – | – | – | inhibition zone (IZ) (Aspergillus niger [39]): 15 mm; inhibition zone (IZ) (Pseudomonas aeruginosa [40]): 15 mm; inhibition zone (IZ) (Staphylococcus aureus [36]): 15.4 mm; inhibition zone (IZ) (Escherichia coli [32]): 15 mm; inhibition zone (IZ) (Staphylococcus aureus [37]): <15 mm; inhibition zone (IZ) (Escherichia coli [41]): 15 mm |
